The record followed here is BindingDB's records for doi:10.1016/j.bmcl.2013.07.029 (Vanderbilt University Medical Center, 2013).

For this assay, the target named is Metabotropic glutamate receptor 1 (Homo sapiens, UniProt Q13255). Nature of the assay: Negative allosteric modulation of human mGlu1 receptor expressed in HEK293A TREx cells assessed as calcium flux after 45 mins. The procedure, abridged: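 HEK293A TREx cells stably expressing human mGlu1 were induced overnight with 50 ng/mL tetracycline at 37 °C. Ten-point 1:3 compound series were added for 2.3 min, then an EC20 of glutamate, then an EC80 of glutamate 1.9 min later. Ca2+ flux was read for 1.7 min. Values are the average of n ≥ 3.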

The structures appear in SMILES notation.

Metabotropic glutamate receptor 1, sequence (Q13255 whole entry): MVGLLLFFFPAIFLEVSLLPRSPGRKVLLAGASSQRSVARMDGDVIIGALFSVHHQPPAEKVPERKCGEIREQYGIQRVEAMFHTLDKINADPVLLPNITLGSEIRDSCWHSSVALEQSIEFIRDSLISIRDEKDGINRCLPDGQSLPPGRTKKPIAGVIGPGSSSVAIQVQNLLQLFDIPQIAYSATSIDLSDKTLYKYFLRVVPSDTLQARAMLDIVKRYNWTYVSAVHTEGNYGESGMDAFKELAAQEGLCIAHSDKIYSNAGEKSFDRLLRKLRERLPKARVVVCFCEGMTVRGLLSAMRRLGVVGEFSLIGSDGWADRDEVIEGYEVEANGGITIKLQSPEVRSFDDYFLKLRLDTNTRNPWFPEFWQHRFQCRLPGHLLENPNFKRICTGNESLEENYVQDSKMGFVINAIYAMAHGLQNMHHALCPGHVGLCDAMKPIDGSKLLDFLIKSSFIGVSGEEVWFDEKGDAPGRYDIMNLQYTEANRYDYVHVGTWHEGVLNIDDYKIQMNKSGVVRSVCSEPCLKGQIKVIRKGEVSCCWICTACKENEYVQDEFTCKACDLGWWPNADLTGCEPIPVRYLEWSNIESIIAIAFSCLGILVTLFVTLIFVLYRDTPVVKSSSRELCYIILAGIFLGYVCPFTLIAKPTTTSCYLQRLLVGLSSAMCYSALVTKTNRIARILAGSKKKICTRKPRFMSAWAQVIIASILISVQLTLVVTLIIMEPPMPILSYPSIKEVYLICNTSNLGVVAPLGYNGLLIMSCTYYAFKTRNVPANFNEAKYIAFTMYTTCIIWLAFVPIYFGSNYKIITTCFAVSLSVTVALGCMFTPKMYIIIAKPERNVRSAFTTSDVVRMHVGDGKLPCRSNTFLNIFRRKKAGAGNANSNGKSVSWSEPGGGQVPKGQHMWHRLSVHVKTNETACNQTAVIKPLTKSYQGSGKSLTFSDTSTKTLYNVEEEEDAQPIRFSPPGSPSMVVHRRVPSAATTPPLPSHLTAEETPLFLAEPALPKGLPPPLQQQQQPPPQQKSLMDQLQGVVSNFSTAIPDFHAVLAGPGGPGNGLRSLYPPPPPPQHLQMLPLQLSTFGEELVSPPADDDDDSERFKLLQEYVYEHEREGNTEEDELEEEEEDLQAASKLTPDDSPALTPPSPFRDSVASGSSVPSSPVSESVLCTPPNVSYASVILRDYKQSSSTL

As to `CC(C)(C)C(=O)N1C[C@@H]2CN(c3ccccn3)C[C@@H]2C1`, the IC50 was over 31.6 µM.
Regarding `CC(C)(C)CC(=O)N1C[C@@H]2CN(c3ccccn3)C[C@@H]2C1`, the IC50 is over 31.6 µM.
